Results pooled from the literature.
Compare with care: the assays were run in different laboratories.
Target: Ephrin type-A receptor 1 (EPHA1, Homo sapiens, UniProt P21709)
Sequence (P21709 26-976, as in one of the studies): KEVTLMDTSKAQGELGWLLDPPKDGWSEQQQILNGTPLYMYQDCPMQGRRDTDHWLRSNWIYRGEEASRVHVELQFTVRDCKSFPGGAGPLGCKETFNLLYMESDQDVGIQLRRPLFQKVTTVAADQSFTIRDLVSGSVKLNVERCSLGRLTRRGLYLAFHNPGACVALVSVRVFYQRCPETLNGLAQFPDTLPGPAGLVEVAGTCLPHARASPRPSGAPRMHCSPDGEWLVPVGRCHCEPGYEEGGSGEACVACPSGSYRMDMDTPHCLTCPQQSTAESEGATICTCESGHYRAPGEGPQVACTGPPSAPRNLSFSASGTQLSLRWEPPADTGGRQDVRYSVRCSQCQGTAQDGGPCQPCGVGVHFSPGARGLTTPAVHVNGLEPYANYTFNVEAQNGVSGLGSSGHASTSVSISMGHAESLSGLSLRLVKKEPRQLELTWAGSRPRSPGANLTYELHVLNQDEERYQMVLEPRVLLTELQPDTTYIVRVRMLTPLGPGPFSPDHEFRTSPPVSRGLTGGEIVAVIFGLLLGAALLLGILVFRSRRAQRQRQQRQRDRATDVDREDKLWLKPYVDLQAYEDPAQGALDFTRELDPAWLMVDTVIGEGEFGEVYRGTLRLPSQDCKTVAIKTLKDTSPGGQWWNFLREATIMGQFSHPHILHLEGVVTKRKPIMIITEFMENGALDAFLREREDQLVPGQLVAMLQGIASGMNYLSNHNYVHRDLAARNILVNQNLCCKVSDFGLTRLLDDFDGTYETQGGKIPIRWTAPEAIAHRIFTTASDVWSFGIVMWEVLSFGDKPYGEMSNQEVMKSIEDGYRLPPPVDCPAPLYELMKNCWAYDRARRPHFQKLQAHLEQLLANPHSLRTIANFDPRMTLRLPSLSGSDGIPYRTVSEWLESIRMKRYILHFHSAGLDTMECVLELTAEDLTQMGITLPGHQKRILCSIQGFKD

Compound | effect on | mode | technique | tested at | endpoint | value
CC(C)(C)c1cc(C=C(C#N)C#N)cc(Br)c1O | enzyme activity | inhibitor |  | 0.5 µM | remaining activity | 85.1%
COc1cc(Nc2ncc(F)c(Nc3ccc4c(n3)NC(=O)C(C)(C)O4)n2)cc(OC)c1OC | binding |  | competition with immobilised ligand | 10 µM | inhibition | 98%
Nc1ncc(-c2nc(N3CCOCC3)nc(N3CCOCC3)n2)c(C(F)F)n1 | cell-free assay |  | competition with immobilised ligand | 10 µM | remaining binding | 68%
Cn1cncc1[C@@](O)(COc1ccc(C#N)cc1-c1ccc(OC(F)(F)F)cc1)c1ccc(C#N)cc1 | cell-free assay |  | competition with immobilised ligand | 1 µM | remaining binding | 93%
COc1ncccc1-c1cnn2ccc(N3CCN(C(=O)OC(C)C)CC3)nc12 | binding |  | competition with immobilised ligand | 1 µM | remaining binding | 84%
Cn1cc(-c2cccc(N3CCc4c(sc5c4CC(C)(C)C5)C3=O)c2CO)cc(Nc2ccncn2)c1=O | enzyme activity | inhibitor |  | 1 µM | inhibition | 3%
Cc1nn(C)cc1-c1nc2c(N3CCN(Cc4ccc(Cl)cc4)CC3)c(Cl)cnc2[nH]1 | binding |  | competition with immobilised ligand | 1 µM | remaining binding | 90%
O=c1[nH]c2ccccc2n1C1CCN(Cc2ccc(-c3[nH]c4cc5ncnc5cc4nc3-c3ccccc3)cc2)CC1 | cell-free assay |  |  | 0.5 µM | remaining signal | 84.4%
Cn1cc(-c2cc(F)cc(N3CCn4c(cc5c4CCCC5)C3=O)c2CO)cc(Nc2ccc(N3CCN(C4COC4)CC3)cn2)c1=O | enzyme activity | inhibitor |  | 0.1 µM | inhibition | 19%
